Bioassay records from PubChem.
eIF4H FP inh – inhibitors of RNA binding by human eIF4H | eIF4H fluorescence polarization binding assay | actives 0.94% (n = 290,000) | inhibition, % at 35 µM;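 also: calls also rest on retests at 20 µM and on dose response follow-up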
PABP polyA inh – PABP-poly(A) binding inhibition; inhibition, % at 35 µM; PABP-poly(A) RNA binding, fluorescence polarization; actives 1% (n = 290,000);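 also: calls also rest on retests at 20 µM and on dose response follow-up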
Target sequence (P11940 whole entry, looked up): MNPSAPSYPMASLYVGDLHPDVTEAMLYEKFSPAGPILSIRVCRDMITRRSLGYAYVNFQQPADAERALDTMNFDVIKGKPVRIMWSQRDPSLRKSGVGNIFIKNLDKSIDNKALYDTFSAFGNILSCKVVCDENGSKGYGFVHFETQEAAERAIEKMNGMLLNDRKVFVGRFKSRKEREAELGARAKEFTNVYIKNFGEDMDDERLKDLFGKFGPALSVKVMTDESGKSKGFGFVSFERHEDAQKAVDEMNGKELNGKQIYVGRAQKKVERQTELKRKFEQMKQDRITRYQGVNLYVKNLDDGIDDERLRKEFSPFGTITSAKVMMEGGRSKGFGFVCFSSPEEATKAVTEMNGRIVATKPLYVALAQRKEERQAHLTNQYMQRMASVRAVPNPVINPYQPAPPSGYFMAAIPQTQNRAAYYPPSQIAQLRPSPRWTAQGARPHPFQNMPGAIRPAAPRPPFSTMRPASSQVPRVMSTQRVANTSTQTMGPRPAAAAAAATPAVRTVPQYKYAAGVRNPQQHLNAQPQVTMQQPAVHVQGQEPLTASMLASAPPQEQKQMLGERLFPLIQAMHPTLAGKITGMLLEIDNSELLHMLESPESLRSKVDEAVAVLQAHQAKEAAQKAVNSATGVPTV
MT1-MMP act inh – inhibitors of human MT1-MMP activation; P50281; HT1080 RFP-PRO-GFP cells, GFP/RFP ratio fluorescence, overnight; percent of plate control window, DMSO zero; GFP/RFP ratio change, % at 20 µM; actives 0.061% (n = 360,000); AID 651647;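 active = GFP/RFP ratio change of at least 30% with cell ATP level not reduced by more than half and red fluorescence within 50% of control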
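Material: RFP-PRO-GFP reporter HT1080 cells. Dosing: single-point 20 µM compound, 1% DMSO. Controls: DMSO and RFP-L50D-GFP cell wells. Timing: cells overnight before dosing, compound overnight, 37 °C, 5% CO2. Measure: GFP/RFP fluorescence ratio.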
SKN-1 block – blocks SKN-1 activity in C. elegans; C. elegans VP596 Pgst-4::GFP/RFP ratio, acrylamide-induced, 24 h; inhibition, % at 21.8 µM; actives 0.49% (n = 360,000); AID 624304;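 active = interference check ratio from 0.5 to 1.5 plus GFP to RFP signal ratio inhibition reaching or exceeding a fixed threshold, cut at about 30% in these data, passing the limit was not always enough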
MLLE-PAM2 inh – inhibitors of microRNA-mediated deadenylation, human PABP1 MLLE binding. P11940. actives 0.36% (n = 360,000). inhibition, % at 20 µM. GST-MLLE / FITC-PAM2 fluorescence polarization. AID 588489; in the data active = inhibition above about 35%, passing the limit was not always enough;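 also: plate controls were DMSO wells with GST-MLLE for no effect and wells lacking GST-MLLE protein for full effect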
An asterisk follows results filed as active; ? = inconclusive; · = no result shown; + = active, no number. Sampled rows, rich in hits. Any-hit rate of the full collection: about 1.7%. Unless noted, no rule for the calls is given here.

SMILES	eIF4H FP inh	PABP polyA inh	MT1-MMP act inh	SKN-1 block	MLLE-PAM2 inh
NC(=O)C1CCCN1S(=O)(=O)c1ccc2ccccc2c1 (stereo not given)	5.7	0.8	2.6	-37.8	-3.7
O=C1CCCN1CC1CCCN(Cc2nc(COc3ccccc3)no2)C1 (stereo not given)	-7.4	9.0	-1.9	8.7	7.2
CCC(C(=O)NC1CCCC1)n1c(C2CC2)nc2ccccc21 (stereo not given)	·	·	1.4	3.4	·
COc1cc(NC(=S)Nc2ccc(N(C)C(C)=O)cc2)cc(OC)c1	1.2	-8.4	-0.3	-13.8	35.9*
Cc1c(C(=O)N(C)c2ccc(Cl)cc2)cnn1-c1ccccc1	8.7	2.7	0.6	38.0*	-0.8
COC(=O)c1ccc(CNC(=O)c2ccc(OC)c(S(=O)(=O)NC3CCCC3)c2)cc1	·	·	3.3	10.7	7.0
CCn1c(C)c(Br)c(=O)c(C(=O)OC)c1-c1ccc(Cl)cc1	-3.7	-1.7	1.9	-11.7	-0.3
CN(CC(=O)Nc1cccc(F)c1)C(=O)CC1CC2CCC1C2 (stereo not given)	-6.6	-1.8	0.6	35.8*	-4.1
CC(=O)Nc1nnc(SCc2cc(=O)c(OC(=O)c3ccccc3)co2)s1	-0.7	-5.5	2.9	-0.6	13.6
COc1ccc(C2=NOC(Cn3nc(C(=O)NCc4cccc(C(F)(F)F)c4)cc3-c3ccccc3)C2)cc1 (stereo not given)	·	·	8.1	7.1	2.2
O=C(Nc1nnc(C2CC2)s1)C1CC(=O)N(c2ccc3c(c2)OCCO3)C1 (stereo not given)	95.5*	+	2.9	8.6	-14.4
O=C1NC(=Nc2ccccc2Cl)S/C1=C\c1cc([N+](=O)[O-])ccc1O	66.3	12.8*	-128.0	4.8	-89.3
COC(=O)c1cc(NC(=O)CN(c2ccc3c(c2)OCO3)S(C)(=O)=O)ccc1Cl	-8.0	-8.3	-1.9	35.8*	-5.6
Cn1ccsc1=NC(=O)c1ccc([N+](=O)[O-])o1	80.3*	44.8*	-1.5	7.3	-3.8
Cc1cc(N2C(=O)Cc3ccccc3C2=O)ccc1C(C)C	2.0	2.8	-0.8	-5.0	18.9
COc1ccc(C(C(=O)NC2CCCC2)N(C(=O)c2snc(-c3ccc(F)cc3)c2N)c2ccc(F)cc2)cc1 (stereo not given)	5.0	0.4	-0.9	45.9*	8.4
COc1cc(NC(=O)c2cccs2)c(C(=O)OCC(=O)NCc2ccco2)cc1OC	89.4*	61.6*	1.8	2.8	-24.4
COC(=O)c1ccccc1NC(=O)CNc1cc(OC)c(OC)cc1C	8.3	16.6	-1.4	-0.2	0.9
CC(=O)Nc1ccc(S(=O)(=O)NCc2ccc(C)cc2)cc1	-4.5	4.9	-1.4	-12.2	1.1
O=C(c1cncs1)N1CCCC(CNS(=O)(=O)c2cccs2)C1 (stereo not given)	-16.1	-3.9	-0.4	-3.1	1.0
COc1cccc(C(=O)N2CCC(C(=O)NCc3ccc(C)cc3)CC2)c1	-4.0	24.5	7.4	2.8	5.4
Cc1cccc(S(=O)(=O)N2CN(Cc3ccco3)c3nc4ccccc4nc32)c1	53.9*	19.6*	-16.9	13.3	-10.7
COc1cc(C2c3sc(=O)[nH]c3SC3C(=O)N(c4ccc(Br)cc4)C(=O)C32)ccc1O (stereo not given)	0.7	6.1	-6.8	4.4	47.2*
COc1ccccc1CP(=O)(c1ccccc1)c1ccccc1	+	110.4	-0.5	5.9	10.8
CC(=O)c1cccc(S(=O)(=O)N2CCN(CCOc3ccccc3)CC2)c1	·	·	1.4	4.9	43.7*
SMILES	eIF4H FP inh	PABP polyA inh	MT1-MMP act inh	SKN-1 block	MLLE-PAM2 inh
O=[N+]([O-])c1c(Nc2ccc(O)cc2)cc(Cl)c2nonc12	9.4	4.1	-4.9	10.5	39.2*
CCn1c(SCC(=O)N/N=C/C(C)=C\c2ccco2)nnc1-c1ccccc1	51.4*	7.0*	-3.9	-4.1	-8.1
O=C(NC(c1ccc(-c2ccccc2)cc1)c1cnccn1)C1CCN(Cc2ccc(Oc3ccccc3)cc2)CC1 (stereo not given)	·	·	3.7	-1.2	2.9
NNc1nc2c(Cl)ccc(Cl)c2s1	61.8*	3.3*	10.4	19.3	8.6
Cc1ccc(NC(=S)Nc2ccccn2)cc1C	1.1	-1.7	-1.1	11.5	40.5*
Cc1cc(C)c(NC(=O)NC(=O)c2ccc(F)cc2)c(C)n1	76.5*	60.2*	6.5	6.1	3.8
CN(C)S(=O)(=O)NC(c1ccccc1)c1ccccc1	10.0	4.6	-3.8	35.6*	0.9
COC(=O)c1cc(S(=O)(=O)N2c3ccccc3CC2C)cn1C (stereo not given)	·	·	0.1	-7.2	-2.8
Cc1ccc(OCC(=O)NNC(=O)c2cc(S(=O)(=O)N(C)C)ccc2N2CCCC2)cc1	·	·	-0.4	22.6	2.4
Cn1c(=O)c2c(=O)cc(N)[nH]c2n(C)c1=O	44.4	39.1	-1.9	-0.9	43.3*
Cc1cc([N+](=O)[O-])ccc1NCc1ccc2ccccc2c1	-2.9	-1.1	0.8	15.3	1.7
C[C@H](CO)N1C[C@H](C)[C@@H](CN(C)C(=O)C2CC2)OCc2cnnn2CCCC1=O	·	·	-2.3	3.8	17.9
O=C(CN1CCN(C(=O)C2CC2)CC1)Nc1cc(C(F)(F)F)cc(C(F)(F)F)c1	·	·	2.0	-5.8	-12.1
O=C1OCC2OC(O)C(O)C(O)C2OC(=O)c2cc(O)c(O)c(O)c2-c2c(O)c(O)c3oc(=O)c4c(c(O)c(O)c5oc(=O)c2c3c54)-c2c1cc(O)c(O)c2O (stereo not given)	82.6*	105.5*	·	·	·
Cc1cccc(OCc2nnc(SCC(=O)Nc3ncc(C)s3)o2)c1	0.1	-4.5	1.3	-12.0	7.7
c1ccc(-c2csc(-c3cccnc3)n2)cc1	-9.2	-16.8	-0.6	41.6*	2.0
COc1cc(NCCCCCCN)c2ncccc2c1OC	·	·	3.7	26.4	18.4
CCOC(=O)CNC(=O)/C=C/c1ccc2c(c1)OCO2	-1.1	-6.8	-2.2	-11.5	-4.0
CCCCCC1CCC(C(=O)O)CC1 (stereo not given)	-0.6	5.0	2.6	-11.5	-0.4
Cc1nnc(NC(=O)CSc2nc(C(C)C)nc3ccccc23)s1	-3.9	-12.3	-1.4	10.3	37.3*
COC(=O)c1sc(NC(=O)c2ccco2)nc1C	-1.1	6.1	11.0	-7.6	-1.4
O=C1/C(=C/c2cccs2)CCC/C1=C\c1cccs1	71.9*	52.9*	-9.8	38.5*	-20.3
CCOC(=O)/C(C#N)=C/c1ccc(N2CCN(C)CC2)cc1	+	69.3	-3.7	9.5	-26.0
Nc1cc2c(cc1[N+](=O)[O-])OCCO2	-4.8	-2.9	7.5	14.7	2.5
CC1=C(C(=O)Nc2ccccc2C)C(c2cccs2)NC(=S)N1 (stereo not given)	-6.2	2.2	0.7	-5.1	-126.7
COC(=O)/C=c1/s/c(=C(/C#N)C(=O)NCc2ccccc2)n(-c2ccccc2)c1=O	110.9*	82.5*	11.2	20.5	-39.7
O=C(NCCOc1ccc(Cl)cc1)c1ccc2ccccc2n1	6.4	2.3	-2.5	39.4*	-17.4
COc1ccc(NC(=O)CSc2nnc(-c3ccccc3C)n2N)cc1	0.3	-3.4	4.6	-3.1	37.2*
